The test system of data set [1] is KBM5. Description: Inhibition of NF-kappaB activation in human KBM5 cells at 100 uM treated for 12 hrs before TNFalpha challenge measured after 12 hrs by EMSA relative to control. In kind it is cell-based. The method, boiled down: (§1)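 Time course: KBM-5 cells (1×10^6/mL) exposed to 100 μM compound for varying times before 0.1 nM TNF for 30 min. Nuclear extracts (15 μg protein) were probed by EMSA with 16 fmol 32P-labeled HIV LTR κB 45-mer for 30 min at 37°C.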

Data set [2] concerns KBM5. In words: Intrinsic activity at IKK in TNF-alpha-stimulated human KBM5 cells at 10 to 100 uM added directly to IKK immune complexes in vitro by immunoprecipitation assay.
Data set [3] has as its system KBM5. Description: Inhibition of TNF-alpha-induced IKK activation in human KBM5 cells at 100 uM treated for 12 hrs before TNFalpha challenge by immunoprecipitation assay. Type of data set: cell-based. The note with it: TDE = time-dependent effect. The method in brief: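 KBM-5 cells (5×10^6/mL) preincubated with 100 μM compound for 12 h, then given 1 nM TNF for the indicated times. IKK immunoprecipitated from whole-cell lysates with anti-IKK-α and assayed at 30°C for 30 min: 50 mM HEPES pH 7.4, 20 mM MgCl2, 2 mM DTT, [32P]ATP, unlabeled ATP, 2 μg GST-IκBα(1-54). Phosphorylated substrate shown by SDS-PAGE/phosphorimaging; total IKK-α/β by immunoblot.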

For data set [4], the system named is KBM5. Description: Inhibition of NF-kappaB activation in human KBM5 cells at 100 uM treated for 12 hrs before TNFalpha challenge by EMSA. Type of data set: cell-based. The note with it: TDE = time-dependent effect. The method, boiled down:
(§2)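 KBM-5 cells (1×10^6/mL) preincubated with compound for 12 h, then stimulated with 0.1 nM TNFα for 30 min. Nuclear extracts (15 μg protein) incubated with 16 fmol 32P-end-labeled 45-mer HIV LTR NF-κB oligonucleotide for 30 min at 37°C and resolved by EMSA. DMSO stock diluted in culture medium.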
(In general: In EMSA bound probe runs differently from free probe, usually more slowly.)

Data set [5] has as its system KBM5. In words: Inhibition of TNF-alpha-induced NF-kappaB activation in human KBM5 cells at 100 uM treated for 12 hrs before TNFalpha challenge measured after 30 mins by EMSA relative to control. Type of data set: cell-based. The method, boiled down:
as §2

The subject of data set [6] is KBM5. Description: Inhibition of NF-kappaB activation in human KBM5 cells at 5 to 100 uM treated for 12 hrs in absence of TNFalpha by EMSA.
The target in data set [7] is Transcription factor p65 (Homo sapiens) (UniProt Q04206). In words: Inhibition of nuclear DNA binding to NF-kappaB p65 subunit in TNF-alpha-stimulated human KBM5 cells at 50 uM after 30 mins by EMSA relative to control. Type of data set: cell-based. The method, boiled down: (§3)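 Direct DNA-binding test: nuclear extracts from untreated KBM-5 cells or cells given 0.1 nM TNF for 30 min were incubated for 30 min with compound at various concentrations. Binding to a 32P-labeled HIV LTR κB oligonucleotide was then assessed by EMSA.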
Transcription factor p65 (Homo sapiens), sequence (Q04206 whole entry): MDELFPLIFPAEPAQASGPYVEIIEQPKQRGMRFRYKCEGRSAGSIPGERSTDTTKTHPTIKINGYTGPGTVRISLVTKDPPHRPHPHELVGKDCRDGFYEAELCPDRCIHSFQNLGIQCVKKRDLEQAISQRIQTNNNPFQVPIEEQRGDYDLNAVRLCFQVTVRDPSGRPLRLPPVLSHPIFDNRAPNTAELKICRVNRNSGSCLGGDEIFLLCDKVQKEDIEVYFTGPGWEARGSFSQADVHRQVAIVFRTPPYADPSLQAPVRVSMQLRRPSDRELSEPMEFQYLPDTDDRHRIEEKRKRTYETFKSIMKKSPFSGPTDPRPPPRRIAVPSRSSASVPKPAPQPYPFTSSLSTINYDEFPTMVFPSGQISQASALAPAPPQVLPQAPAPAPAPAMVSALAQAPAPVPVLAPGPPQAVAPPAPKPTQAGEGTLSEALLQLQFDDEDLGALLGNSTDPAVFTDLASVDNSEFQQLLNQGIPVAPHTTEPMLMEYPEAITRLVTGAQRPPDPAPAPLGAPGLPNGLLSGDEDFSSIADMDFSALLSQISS

For data set [8] the target is unchanged. Description: Inhibition of nuclear DNA binding to NF-kappaB p65 subunit in TNF-alpha-stimulated human KBM5 cells at 10 uM after 30 mins by EMSA relative to control. Type of data set: cell-based. The method, boiled down: as §3
Data set [9] concerns KBM5. Description: Inhibition of NF-kappaB activation in human KBM5 cells at 100 uM treated for 12 hrs before TNFalpha challenge measured after 4 hrs by EMSA relative to control. Type of data set: cell-based.
The subject of data set [10] is KBM5. In words: Inhibition of TNF-alpha-induced NF-kappaB activation in human KBM5 cells treated for 12 hrs before TNFalpha challenge measured after 30 mins by EMSA. In kind it is cell-based. The method, boiled down: as §2
For data set [11], the system named is KBM5. In words: Cytotoxicity against human KBM5 cells at 10 uM after 72 hrs by MTT assay. In kind it is functional, cell-based. The method in brief:
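MTT viability: KBM-5 cells (5000 per well) in triplicate with or without compound for 72 h at 37 °C. MTT (5 mg/ml in PBS) added for 2 h at 37 °C. Extraction buffer (20% SDS, 50% dimethylformamide) added overnight at 37 °C, then OD read at 570 nm.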

Data set [12] has as its system KBM5. Description: Inhibition of NF-kappaB activation in human KBM5 cells at 100 uM treated for 12 hrs before TNFalpha challenge measured after 8 hrs by EMSA relative to control. Type of data set: cell-based. The method, boiled down: as §1
Data set [13] deals with KBM5. In words: Inhibition of TNF-alpha-induced NF-kappaB activation in human KBM5 cells at 100 uM treated for 12 hrs before TNFalpha challenge measured after 30 mins by EMSA. Type of data set: cell-based. The method, boiled down: as §2
The nature of data set [14]: Inhibition of VEGF protein expression in TNF-alpha-stimulated human KBM5 cells at 100 uM after 6 to 24 hrs by Western blot analysis. In kind it is functional, cell-based. The method in brief: (§4)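 Western blot: KBM-5 lysates (30 μg protein) separated by SDS-PAGE and probed with anti-cyclin D1, Bcl-2 or VEGF (1:1000). HRP secondary (1:3000) applied for 2 h, detection by ECL, bands quantified by densitometry.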
In general terms: In western blotting, separated proteins are transferred to a membrane and probed.

For data set [15], the system named is KBM5. In words: Inhibition of Bcl-2 protein expression in TNF-alpha-stimulated human KBM5 cells at 100 uM after 6 to 24 hrs by Western blot analysis. In kind it is functional, cell-based. The method in brief:
as §4

Data set [16] can be described thus: Inhibition of cyclin D1 protein expression in TNF-alpha-stimulated human KBM5 cells at 100 uM after 6 to 24 hrs by Western blot analysis. In kind it is functional, cell-based. The method, boiled down: as §4
Data set [17] has as its system KBM5. In words: Inhibition of NF-kappaB activation in human KBM5 cells at 100 uM treated for 12 hrs before TNFalpha challenge measured after 6 hrs by EMSA relative to control. In kind it is cell-based. The method in brief:
as §1

Data set [18] deals with Transcription factor p65 (Homo sapiens) (UniProt Q04206). Description: Inhibition of nuclear DNA binding to NF-kappaB p65 subunit in TNF-alpha-stimulated human KBM5 cells at 25 uM after 30 mins by EMSA relative to control. Type of data set: cell-based. The method in brief: as §3
Data set [19] can be described thus: Cytotoxicity against human KBM5 cells assessed as cell viability at 100 uM by trypan blue assay. Type of data set: cell-based. The note with it: read-out: Activity.
Data set [20] deals with Transcription factor p65 (Homo sapiens) (UniProt Q04206). In words: Inhibition of nuclear DNA binding to NF-kappaB p65 subunit in TNF-alpha-stimulated human KBM5 cells at 100 uM after 30 mins by EMSA relative to control. Type of data set: cell-based. The method, boiled down:
as §3

The text below walks through data of ChEMBL document CHEMBL1157701, “Inhibition of IkB kinase and NF-kappaB by a novel synthetic compound SK 2009” (Bioorg Med Chem, 2010).

Activity calls are given as the source filed them. The rule behind the calls is not given here.

For orientation: inhibition means the share of the control response that was lost under treatment.

With `CCCCCCC[C@H](CO)[C@H](O)CCOCc1ccccc1`, the fold change (FC) in data set [1] is 1; in data set [5] it was 4.5; in data set [7] it was 3.8; in data set [8], 3.8; in [9] it was 4.2; in [12], 2.5. In addition, the fold change (FC) in data set [17] worked out at 3.1; in data set [18] it was 3.9; in data set [20] it was 3.9. Besides, the result in data set [2] was inactive. Also, the inhibition entry is “tde” in data set [3], “tde” in [4], “Dose-dependent effect” in data set [10] and 100% in data set [13]. Further, the inhibition entry in [6] was “inactive”. Also, in data set [11], the result was Active. Moreover, the inhibition entry in data set [14], in data set [15] and in data set [16] was “Active” throughout. Moreover, in data set [19], the viability at 100 µM is 98%.

With `CCCCCCCCCCCCCC[C@H]1COC(=O)C[C@H]1O`, in data set [5], the fold change (FC) was 3.6. In addition, the outcome in data set [11] was Active. The inhibition in data set [13] was 30%. The viability at 100 µM in [19] is 95%.

In data set [5], `CCCCCCCCCC(=O)N1C(=O)OC[C@@H]1Cc1ccccc1` displayed a fold change (FC) of 2.4. The outcome in data set [11] was Active. For the same molecule, the viability at 100 µM in [19] was determined as 97%.

In data set [5], `CCCCCCCC[C@H](CO)[C@H](O)CCOCc1ccccc1` had a fold change (FC) of 1.1. In addition, the result in data set [11] was Active. Further, the viability at 100 µM in data set [19] was found to be 97%.

For the molecule `CCCCCCCC[C@@H]1COC(C)(C)O[C@@H]1CCOCc1ccccc1`, the fold change (FC) in data set [5] is 1.4. Besides, in data set [11], the result was Active. Besides, the viability at 100 µM in [19] amounted to 97%.

In turn, `CCCCCCCC[C@H](C(=O)N1C(=O)OC[C@@H]1Cc1ccccc1)[C@H](O)CCOCc1ccccc1` showed a fold change (FC) in data set [5] of 1.3. Further, in data set [11], the outcome was Active. Moreover, the viability at 100 µM in data set [19] amounted to 98%.
